Screening data deposited in PubChem BioAssay by Broad Institute.
Env fusion inh = blocks HIV Env-driven cell-cell fusion; HeLa-JRFL Env/CEM21 cell fusion, luciferase; inhibition, % at 12.3 µM; AID 651610; hit rate 1.1% among 360,000;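 active = mean replicate inhibition score of at least 50 and every replicate individually at or above 50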;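 also: 0% = plate neutral controls and 100% = maraviroc near 300 nM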
Cneo AK release = causes C. neoformans cell lysis; adenylate kinase release luminescence, 4 h; normalised: neutral wells 0, clomiphene wells 100; lysis activity, % at 15 µM; hit rate 0.2% among 360,000;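 active = mean lysis activity across replicates of at least 80%, whatever share of replicates individually reach that level; inactive = mean lysis activity below 80%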
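Material: C. neoformans cells | Amount: Yeast cell density of 5 × 10^6 cells/mL | Medium: Fresh YPD growth medium | Dosing: Single dose | Times: Static 4 h at 37 °C with compound, 1 h detection | Detection: AK luminescence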
INS-1E GSIS act = GLuc luminescence reporter in INS-1E cells, primary screen for activators of glucose-dependent secretion of insulin; activation, % at 16.6 µM; hit rate 0.61% among 370,000; AID 743287; INS-1E GLuc reporter insulin secretion, 2-3 h;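 active = lowest replicate activation of at least 40%, so every replicate reaches that level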;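 also: 0% = median of neutral control wells and 100% = median of IBMX positive control wells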
dFosB activator = enhances mouse delta FosB homodimer DNA binding. P13346. purified delta FosB, TAMRA-CDK5 oligo fluorescence polarization; percent of positive-control signal above neutral wells. activation, % at 25 µM. hit rate 0.99% among 340,000. AID 493131;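 active = mean activation above about 17%, with every replicate also reaching it, limit read from the data, passing the limit was not always enough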
Target sequence (P13346 whole entry, looked up): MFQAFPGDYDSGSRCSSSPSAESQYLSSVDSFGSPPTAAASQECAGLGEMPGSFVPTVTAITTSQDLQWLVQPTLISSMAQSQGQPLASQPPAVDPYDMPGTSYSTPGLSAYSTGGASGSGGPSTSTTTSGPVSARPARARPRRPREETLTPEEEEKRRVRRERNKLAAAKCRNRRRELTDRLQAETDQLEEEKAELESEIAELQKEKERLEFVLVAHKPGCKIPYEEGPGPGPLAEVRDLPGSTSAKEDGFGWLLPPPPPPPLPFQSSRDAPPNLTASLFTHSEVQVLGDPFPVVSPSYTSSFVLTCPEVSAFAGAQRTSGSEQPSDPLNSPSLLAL
Rtt109 Vps75 = inhibitors of Candida albicans Rtt109/Vps75 histone acetyltransferase | Q5AAJ8 | purified Rtt109/Vps75, ThioGlo CoA-SH fluorescence, 4 h | inhibition, % at 34.9 µM | hit rate 0.16% among 330,000 | AID 540336;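 active = inhibition of at least 50% in every replicate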
miR-122 sensor = miR-122 inhibition in Huh7 cells; hit rate 0.3% among 340,000; Huh7 miR-122 Renilla luciferase sensor, 48 h; neutral wells = 0, positive control = 100; activation (reporter increase), % at 12.5 µM;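 active = mean replicate activation score at least 90 and every replicate individually at or above 90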;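 also: higher luciferase means less miR-122 activity so hits act as miR-122 inhibitors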
* hit, by the source's call; i = inactive; ? = inconclusive; . = not tested or not shown; [ ] = dose if it differs, or a comment. Rows were chosen to be rich in hits. Some 2.4% of all compounds tested hit in one or more screens of this group.

SMILES	Env fusion inh	Cneo AK release	INS-1E GSIS act	dFosB activator	Rtt109 Vps75	miR-122 sensor
CC(C)CCCn1c(O)c(/C=C2/C=CC=N2)c(=O)[nH]c1=O	-5	.	53*	-5	1	.
CCC(CC)N1CCN(Cc2nc3ccccc3c(=O)n2-c2ccc(F)cc2)CC1	2	0	.	1	0	-6
COC(=O)C1=C(C(=O)OC)C2OC1c1cc3ccccc3cc12	23	.	118*	-5	-9	.
CCCC(CCC)C(=O)OC[N+](C)(C)CCOC(=O)C(O)(c1ccccc1)C1CCCC1 (stereo unspecified)	4	3	-12	5	57*	1
COC(=O)[C@@H]1[C@@H](CO)[C@@H]2Cn3c(ccc(C4=CCCCC4)c3=O)[C@H]1N2CC1CCCCC1	.	.	-9	.	.	.
CCCNC(=O)N1[C@@H]2c3ccc(-c4ccccc4OC)c(=O)n3C[C@H]1[C@H](CO)[C@H]2C(=O)O	.	1	7	.	.	-4[16.7 µM]
CCC1CN1P(=O)(N1CCCC1)N1CC1CC (stereo unspecified)	59*	.	18	-1	4	-2
O=C1NC2C(=CC(O)C(O)C2O)c2cc3c(c(O)c21)OCO3 (stereo unspecified)	64*	.	-26	6	-19	-8
CN1CCC(N(C)c2nc(-c3ccc([N+](=O)[O-])cc3)nc3ccccc23)CC1	.	.	.	30*	?	-25
CN(C)C(=S)SSC(=S)N(C)C	-3	-2	-5	1	154*	-2
S=C(NCCc1ccccc1)N1Cc2cc(-c3ccccc3)ccc2-n2nncc2C1	15	1	-1	.	.	74
CCCCN=C[C@]12CCC(O)CC1(O)CCC1[C@@H]2CC[C@]2(C)[C@H](C3C=CC(=O)O3)CCC12O (stereo partly specified)	82*	-2	2	1	0	.
COc1ccc(OC(=O)N(C)C[C@@H]2OCc3ccccc3-c3c(n(C)c4ccccc34)C(=O)N([C@H](C)CO)C[C@@H]2C)cc1	69*	1	-23	.	.	5
CCN(CCNc1ccc([N+](=O)[O-])c2cccnc12)S(=O)(=O)c1ccc(Cl)cc1	81*	-1	.	-4	7	1
O=C1NC2C(O)C(O)C(O)C(O)C2c2cc3c(c(O)c21)OCO3 (stereo unspecified)	119*	.	-29	-1	-10	.
N=C1c2ccccc2CN1c1ccc(F)c([N+](=O)[O-])c1	-2	1	67*	-5	10	-11
CCOC(=O)[C@]12Cc3c(cc(OC)c(OC)c3OC)[C@H]1N(Cc1ccccc1)C(=O)c1ccccc12	64*	-1	-9	6	18	4
COc1ccc(OC(=O)N(C)C[C@H]2OCc3ccccc3-c3c(n(C)c4ccccc34)C(=O)N([C@H](C)CO)C[C@H]2C)cc1	.	.	-22	.	.	.
O=C(C1CC1)N1C[C@@H]2N[C@H](C1)[C@@H]2c1ccc(-c2ccncc2)cc1	.	.	5	.	.	.
COC(=O)[C@@H]1[C@@H](CO)[C@@H]2Cn3c(ccc(-c4ccccc4F)c3=O)[C@H]1N2CC1CCCC1	7[16.7 µM]	-3	-3	.	.	.
Cc1ccccc1-n1c(O)c(/C=C2/C(c3ccccc3)=Nc3ccccc32)c(=O)[nH]c1=O	25	.	-5	-2	3	.
CCCNC(=O)[C@@H]1[C@@H](CO)[C@@H]2Cn3c(cccc3=O)[C@H]1N2CCC	.	-1	-2	.	.	0[16.7 µM]
CS(=O)(=O)N1C[C@@H]2C(c3ccccc3)[C@H](C1)N2CC1CC1 (stereo partly specified)	.	.	11	.	.	.
O=C1CN=C(c2ccccc2)c2ccccc2N1Cc1ccc(C(F)(F)F)cc1	76*	0	-37	-1	3	-5
COC(=O)C1=C(c2ccc(OC(F)(F)F)cc2)C[C@@H]2CC[C@H]1N2C(=O)N1CCCC1	58*	0	.	0	17	2
SMILES	Env fusion inh	Cneo AK release	INS-1E GSIS act	dFosB activator	Rtt109 Vps75	miR-122 sensor
Cc1ccccc1S(=O)(=O)N1[C@@H]2Cn3c(ccc(-c4cccnc4)c3=O)[C@H]1[C@@H](C(=O)O)[C@@H]2CO	.	-2	7	.	.	0[16.7 µM]
O=C(Nc1ccc(C(F)(F)F)cc1)c1cccn(Cc2ccc3c(c2)OC(F)(F)O3)c1=O	106*	-2	.	-5	2	4
Nc1c(C(=O)OCc2ccccc2)c2nc3ccccc3nc2n1Cc1cccs1	9	-2	.	8	-10	69
CC(=O)N1[C@@H]2Cn3c(ccc(-c4cccc(C(=O)N(C)C)c4)c3=O)[C@H]1[C@@H](C(=O)O)[C@@H]2CO	.	.	14	.	.	.
N=C1c2ccccc2CN1c1cccc([N+](=O)[O-])c1	1	.	2	-4	-1	.
O=c1c2ccccc2nc(/C=C/c2ccc([N+](=O)[O-])o2)n1-c1ccc(O)cc1	i	.	-17	-8	0	95*
CS(=O)(=O)N1C[C@@H]2N[C@H](C1)C2c1ccccc1 (stereo partly specified)	.	.	15	.	.	.
COC(=O)C1=C(c2cc3ccccc3o2)C[C@@H]2CC[C@H]1N2C(=O)NCc1ccc(F)cc1	-8	3	-7	-13	4	.
S=C(NCCc1ccccc1)N1Cc2cc(N3CCCCC3)ccc2-n2nncc2C1	75*	1	-41	.	.	72
CCCNC(=O)[C@@H]1[C@@H](CO)[C@@H]2Cn3c(cccc3=O)[C@@H]2N1CC	.	.	-3	.	.	.
C[C@@H]1CN([C@@H](C)CO)C(=O)c2c(c3ccccc3n2C)-c2ccccc2CO[C@@H]1CN(C)C(=O)Oc1ccccc1	.	.	-9	.	.	.
C[C@H]1O[C@@H](OC2CC[C@]3(C=O)[C@H]4CC[C@]5(C)[C@@H](C6=CC(=O)OC6)CC[C@]5(O)[C@@H]4CC[C@]3(O)C2)CC2OC(C)(C)OC21 (stereo partly specified)	82*	.	1	-9	-6	.
O=C(NC[C@H]1CC[C@@H]2NC[C@@H]2O1)C1CCCC1	-22[16.7 µM]	.	.	.	.	.
CC(=O)[C@H]1CCC2C3CC[C@H]4C[C@@H](O)CC[C@]4(C)C3CC[C@@]21C (stereo partly specified)	0	1	18	-11	3	-2
COc1ccc(OC(=O)N(C)C[C@H]2OCc3ccccc3-c3c(n(C)c4ccccc34)C(=O)N([C@H](C)CO)C[C@@H]2C)cc1	.	.	-13	.	.	.
OC[C@@H]1Nc2ccc(C#Cc3cccnc3)cc2[C@@H]2NCC[C@H]12	.	.	28	.	.	.
CC(=O)OCC12CC(OC(=O)CC(C)C)C(C)=CC1OC1C(O)C(OC(C)=O)C2(C)C12CO2 (stereo unspecified)	67*	.	-14	-7	1	-4
COC(=O)[C@@H]1[C@@H](CO)[C@@H]2Cn3c(ccc(-c4ccccc4)c3=O)[C@H]1N2C(=O)c1ccccc1F	.	.	5	.	.	-2[16.7 µM]
CC(C)NC(=O)N1C[C@@H]2C(c3ccccc3)[C@H](C1)N2C (stereo partly specified)	.	.	-7	.	.	.
CCCCn1c(O)c(C=NCCCn2ccnc2)c(=O)[nH]c1=O	.	.	.	-7	4	-5
CN(C)CC#Cc1ccc([C@@H]2[C@H](CO)N3CCCCN(C(=O)Cc4ccccn4)C[C@@H]23)cc1	.	0	2	.	.	1[16.7 µM]
